The text below walks through data of PMC4726456 (Cell, 2014).

Values joined by “and” are separate entries in the source; they are usually repeats but may differ in a detail not shown here. Identical values can stand only once.

Data set [1] deals with microtubules. In kind it is biochemical. To be noted: for Effect on microtubule acetylation by TAT: saturating concentration of MAP.
Data set [2] deals with microtubules. As to the kind of experiment: Single-molecule TIRF of TAT-GFP scanning on microtubules. To be noted: for Effect on TAT-GFP microtubule scanning: saturating concentration of MAP. Type of data set: binding.
A further data set concerns tubulin polymers. In words: TAT activity with tubulin polymers of diverse geometries. In kind it is biochemical. To be noted: Figure 3A, N≥3. In a few lines: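 Microtubule substrate was stabilized with 20 µM taxol. Negative-stain EM confirmed dolastatin-10 rings, Zn sheets and microtubules under the reaction conditions. Values are means ± S.E.M. (N≥3), compared by t-test.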

The test system of the next data set is unpolymerized tubulin. In words: TAT-tubulin complex formation by analytical ultracentrifugation. To be noted: TAT concentrations as high as 40 µM. In kind it is binding.
Data set [3] has as its target microtubules. As to the kind of experiment: TAT binding to microtubules in sedimentation assays. To be noted: read-out: Kd for microtubules, Figure S3B and C.
For data set [4], the system named is microtubules. As to the kind of experiment: Immunofluorescence of acetylation distribution on microtubules. Type of data set: biochemical. To be noted: taxol stabilized microtubules; antibody specific for acetylated tubulin; Figure 4. In a few lines:
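Recombinant TAT acetylated taxol-stabilized microtubules in vitro. Excess enzyme was used at a 10:1 TAT:tubulin molar ratio and sampled over a time course. Marks were detected by immunofluorescence. Line-scans were taken along microtubules in the acetylated-tubulin channel. End analysis at 15 s averaged 25 line-scans from the tip to 5 µm inward.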

Data set [5] concerns tubulin. As to the kind of experiment: Tubulin acetylation assay. In kind it is biochemical.
The test system of data set [6] is microtubules. As to the kind of experiment: Microtubule acetylation assay. Type of data set: biochemical. To be noted: bulk measurements.
Data set [7] relates to dolastatin-induced tubulin rings. In words: Stacking of dolastatin-induced tubulin rings by TAT. To be noted: Figures S3D, S3E.
The next data set has as its system TAT. To be noted: ref Friedmann et al., 2012; cited from earlier work.
The test system of a further data set is microtubules and tubulin. In words: Acetylation activity of TAT mutants with microtubules and tubulin. To be noted: Figure 2C. Type of data set: biochemical.
The subject of data set [8] is tubulin. In words: Activity of bead-coupled biotinylated TAT with tubulin. To be noted: 1 µm streptavidin beads; Figure 6A. Type of data set: biochemical. In a few lines:
(§1)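 Biotinylated TAT was either immobilized on 1 µm diameter streptavidin beads or left free in solution. Each form was reacted with tubulin or with microtubules. Activity was normalized to the free enzyme. About 15% unpolymerized tubulin was present in the microtubule reactions.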

The subject of data set [9] is microtubules. As to the kind of experiment: Activity of bead-coupled biotinylated TAT with microtubules. In kind it is biochemical. To be noted: 1 µm streptavidin beads; Figure 6A. The procedure, abridged:
as §1

In data set [10] the test system is S. cerevisiae microtubules. In words: Single-molecule TIRF of TAT-GFP on S. cerevisiae microtubules. To be noted: purified S. cerevisiae microtubules and engineered with human C-terminal tails. In kind it is binding, Saccharomyces cerevisiae.

B1: kinesin: motor domain of kinesin-5 (protein)
chain: MASQPNSSAKKKEEKGKNIQVVVRCRPFNLAERKASAHSIVECDPVRKEVSVRTGGLADKSSRKTYTFDMVFGASTKQIDVYRSVVCPILDEVIMGYNCTIFAYGQTGTGKTFTMEGERSPNEEYTWEEDPLAGIIPRTLHQIFEKLTDNGTEFSVKVSLLEIYNEELFDLLNPSSDVSERLQMFDDPRNKRGVIIKGLEEITVHNKDEVYQILEKGAAKRTTAATLMNAYSSRSHSVFSVTIHMKETTIDGEELVKIGKLNLVDLAGSENIGRSGAVDKRAREAGNINQSLLTLGRVITALVERTPHVPYRESKLTRILQDSLGGRTRTSIIATISPASLNLEETLSTLEYAHRAKNILNKPEVNQKLTKKALIKEYTEEIERLKRDLAAAREKNGVYISEENFRVMSGKLTVQEEQIVELIEKIGAVEEELNRVTELFMDNKNELDQCKSDLQNKTQELETTQKHLQETKLQLVKEEYITSALESTEEKLHDAASKLLNTVEETTKDVSGLHSKLDRKKAVDQHNAEAQDIFGKNLNSLFNNMEELIKDGSSKQKAMLEVHKTLFGNLLSSSVSALDTITTVALGSLTSIPENVSTHVSQIFNMILKEQSLAAESKTVLQELINVLKTDLLSSLEMILSPTVVSILKINSQLKHIFKTSLTVADKIEDQKKELDGFLSILCNNLHELQENTICSLVESQKQCGNLTEDLKTIKQTHSQELCKLMNLWTERFCALEEKCENIQKPLSSVQENIQQKSKDIVNKMTFHSQKFCADSDGFSQELRNFNQEGTKLVEESVKHSDKLNGNLEKISQETEQRCESLNTRTVYFSEQWVSSLNEREQELHNLLEVVSQCCEASSSDITEKSDGRKAAHEKQHNIFLDQMTIDEDKLIAQNLELNETIKIGLTKLNCFLEQDLKLDIPTGTTPQRKSYLYPSTLVRTEPREHLLDQLKRKQPELLMMLNCSENNKEETIPDVDVEEAVLGQYTEEPLSQEPSVDAGVDCSSIGGVPFFQHKKSHGKDKENRGINTLERSKVEETTEHLVTKSRLPLRAQINL
Consider B1, for which, in the data set on microtubules [1] (Figure 5F), the “Effect on microtubule acetylation by TAT” value is given as “no effect”. In the data set on microtubules [2] (Figure 5F), the “Effect on TAT-GFP microtubule scanning” value is “no effect”.

B2: doublecortin: microtubule binding protein covering the fenestration at the vertices between four tubulin dimers (protein)
chain: MELDFGHFDERDKTSRNMRGSRMNGLPSPTHSAHCSFYRTRTLQALSNEKKAKKVRFYRNGDRYFKGIVYAVSSDRFRSFDALLADLTRSLSDNINLPQGVRYIYTIDGSRKIGSMDELEEGESYVCSSDNFFKKVEYTKNVNPNWSVNVKTSANMKAPQSLASSNSAQARENKDFVRPKLVTIIRSGVKPRKAVRVLLNKKTAHSFEQVLTDITEAIKLETGVVKKLYTLDGKQVTCLHDFFGDDDVFIACGPEKFRYAQDDFSLDENECRVMKGNPSATAGPKASPTPQKTSAKSPGPMRRSKSPADSGNDQDANGTSSSQLSTPKSKQSPISTPTSPGSLRKHKDLYLPLSLDDSDSLGDSM
As to B2, the “Effect on microtubule acetylation by TAT” value in the data set with microtubules [1] (Figure 5F) is listed as “no effect”. Moreover, the “Effect on TAT-GFP microtubule scanning” value in the data set with microtubules [2] (Figure 5F) was “no effect”.

B3: TAT: Homo sapiens TAT (1–196) expressed in Escherichia coli as a GST-fusion (protein)
chain: MEFPFDVDALFPERITVLDQHLRPPARRPGTTTPARVDLQQQIMTIIDELGKASAKAQNLSAPITSASRMQSNRHVVYILKDSSARPAGKGAIIGFIKVGYKKLFVLDDREAHNEVEPLCILDFYIHESVQRHGHGRELFQYMLQKERVEPHQLAIDRPSQKLLKFLNKHYNLETTVPQVNNFVIFEGFFAHQHRP
modifications: left off: GST, end not stated, state not stated
Consider B3, for which the “Acetylation of unmodified microtubules vs brain microtubules” value with microtubules [1] (Figures S5G and S5H) was “as effectively as brain microtubules”. The “Microtubule acetylation after removal of C-terminal tails” value with microtubules [1] (subtilisin microtubules, Figure 5F) is “unaffected by removal of the C-terminal tails”. Besides, the “TAT activity with microtubules vs unpolymerized tubulin” value in the data set on tubulin polymers is reported as “largest activity enhancement over unpolymerized tubulin is seen with microtubules”. In addition, in the data set with unpolymerized tubulin, the “Stable complex formation with unpolymerized tubulin” value is given as “undetectable”. Further, the Kd at microtubules [3] is approximately 44 µM. Moreover, the “Distribution of acetylation along microtubule” value in the data set on microtubules [4] is “acetylates along the entire microtubule without a preference for ends”. Further, the “Catalytic rate with tubulin” value with tubulin [5] came out at 0.4 h⁻¹. For the same molecule, the “Acetylation rate with microtubules” value with microtubules [6] was approximately 1.6 h⁻¹. In the data set on microtubules [2] (50 microtubules, Figure 5F), the “Total microtubule length scanned, subtilisin-treated vs untreated microtubules” value was “covers the same total microtubule length”. In the data set with microtubules [2] (microtubules coated with DyLight 550 labeled spastin, ATPγS), the “Interaction time (τ), labeled spastin” value came to 1.5 s. In the data set on microtubules [2] (undecorated microtubules, Figure S5B), the “Average microtubule length scanned” value is 2.9 µm. The Maximum scan excursion result in the data set with microtubules [2] (undecorated microtubules, excursions up to, Figure S5B) is reported as “up to 10.4 µm”. Also, the “Stacking of dolastatin-induced tubulin rings” value in [7] is listed as “promotes stacking of dolastatin-induced tubulin rings in a dose-dependent manner”. The Km in the data set on TAT is approximately 32 µM.

B4: F105A TAT mutant: F105A TAT mutant defective in acetylation (protein)
chain: MEFPFDVDALFPERITVLDQHLRPPARRPGTTTPARVDLQQQIMTIIDELGKASAKAQNLSAPITSASRMQSNRHVVYILKDSSARPAGKGAIIGFIKVGYKKLAVLDDREAHNEVEPLCILDFYIHESVQRHGHGRELFQYMLQKERVEPHQLAIDRPSQKLLKFLNKHYNLETTVPQVNNFVIFEGFFAHQHRPPAPSLRATRHSRAAAVDPTPAAPARKLPPKRAEGDIKPYSSSDREFLKVAVEPPWPLNRAPRRATPPAHPPPRSSSLGNSPERGPLRPFVPEQELLRSLRLCPPHPTARLLLAADPGGSPAQRRRTRGTPPGLVAQSCCYSRHGGVNSSSPNTGNQDSKQGEQETKNRSASEEQALSQDGSGEKPMHTAPPQAPAPPAQSWTVGGDILNARFIRNLQERRSTRPW
For B4, the “Effect of mutation on TAT activity” value was “defective in acetylation” in the data set on microtubules and tubulin (N≥3); “severely impairs enzyme activity with both tubulin and microtubules” in the data set with microtubules and tubulin (N≥3, listed as Phe105). Besides, in data set [7], the “Stacking of dolastatin-induced tubulin rings” value is listed as “impaired in stack formation”.

B5: bead-coupled TAT: C-terminally biotinylated TAT construct coupled to streptavidin beads 1 µm in diameter (protein, UniProt Q5SQI0 1-421, looked up)
Alpha-tubulin …: MEFPFDVDALFPERITVLDQHLRPPARRPGTTTPARVDLQQQIMTIIDELGKASAKAQNLSAPITSASRMQSNRHVVYILKDSSARPAGKGAIIGFIKVGYKKLFVLDDREAHNEVEPLCILDFYIHESVQRHGHGRELFQYMLQKERVEPHQLAIDRPSQKLLKFLNKHYNLETTVPQVNNFVIFEGFFAHQHRPPAPSLRATRHSRAAAVDPTPAAPARKLPPKRAEGDIKPYSSSDREFLKVAVEPPWPLNRAPRRATPPAHPPPRSSSLGNSPERGPLRPFVPEQELLRSLRLCPPHPTARLLLAADPGGSPAQRRRTRGTPPGLVAQSCCYSRHGGVNSSSPNTGNQDSKQGEQETKNRSASEEQALSQDGSGEKPMHTAPPQAPAPPAQSWTVGGDILNARFIRNLQERRSTRPW
modifications: C-terminal biotin, streptavidin beads
Turning to B5, the “Activity with tubulin when bead-coupled” value in the data set with tubulin [8] was “retained activity with tubulin”. Further, the “Reduction of activity with microtubules on bead coupling” value in the data set on microtubules [9] is reported as approximately 89%.

B6: TAT-GFP: purified TAT-GFP for single-molecule TIRF microscopy (protein)
chain: MEFPFDVDALFPERITVLDQHLRPPARRPGTTTPARVDLQQQIMTIIDELGKASAKAQNLSAPITSASRMQSNRHVVYILKDSSARPAGKGAIIGFIKVGYKKLFVLDDREAHNEVEPLCILDFYIHESVQRHGHGRELFQYMLQKERVEPHQLAIDRPSQKLLKFLNKHYNLETTVPQVNNFVIFEGFFAHQHRPPAPSLRATRHSRAAAVDPTPAAPARKLPPKRAEGDIKPYSSSDREFLKVAVEPPWPLNRAPRRATPPAHPPPRSSSLGNSPERGPLRPFVPEQELLRSLRLCPPHPTARLLLAADPGGSPAQRRRTRGTPPGLVAQSCCYSRHGGVNSSSPNTGNQDSKQGEQETKNRSASEEQALSQDGSGEKPMHTAPPQAPAPPAQSWTVGGDILNARFIRNLQERRSTRPW
modifications: left off: GFP, end not stated, kept
Consider B6, for which the “Activity of GFP fusion vs untagged protein” value with microtubules [1] (Figure S5) is recorded as “comparable to that of the untagged protein”. Besides, the “Scanning on S. cerevisiae microtubules” value in data set [10] was “do not observe TAT-GFP scanning”. Further, in the data set with microtubules [2] (microtubules with saturating doublecortin), the “Interaction time (τ), doublecortin” value was 1.4 s. The “1D diffusion coefficient on microtubules” value in the data set with microtubules [2] (undecorated microtubules, MSD fit, 100 ms frames, mean, legend: fit) is 0.27 µm^2/s and 0.27 ± 0.01 µm^2/s. In the data set with microtubules [2] (undecorated microtubules, N=163, Figure 5D), the Scan starting position result is recorded as “randomly distributed on the microtubule, showing no bias for ends”. The “Interaction time (τ) on microtubules” value with microtubules [2] (undecorated microtubules, exponential fit corrected for photobleaching, N=269) was 1.5 s and 1.5 ± 0.3 s.
